Columns and labels:
Type in all cases: functional
[1] = test system: HL-60(TB); assay: Growth inhibition of human HL-60(TB) cells at 10 uM incubated for 48 hrs by sulforhodamine B assay relative to control; details: read-out: GI
Method in brief: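 NCI-60 one-dose screen: same culture, 48 h drug exposure and SRB read-out. Reported as percent growth relative to no-drug control and to time-zero cell number; 0–100 means growth inhibition, below 0 means lethality.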

[2] = test system: SF-268; assay: Growth inhibition of human SF-268 cells at 10 uM incubated for 48 hrs by sulforhodamine B assay relative to control; details: read-out: GI
Method in brief: (§1)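 NCI one-dose screen. Cells grown in RPMI 1640 with 5% FBS and 2 mM L-glutamine, plated and incubated 24 h at 37 °C, 5% CO2. DMSO-dissolved drug added, then 48 h further incubation. Adherent cells fixed with cold TCA, suspension cells fixed after settling. Stained with 0.4% SRB, absorbance read at 515 nm. Reported as percent growth relative to no-drug control and time-zero cell number.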

[3] = test system: SF-295; assay: Growth inhibition of human SF-295 cells at 10 uM incubated for 48 hrs by sulforhodamine B assay relative to control; details: read-out: GI; method in brief: as §1
[4] = test system: SNB-75; assay: Growth inhibition of human SNB-75 cells at 10 uM incubated for 48 hrs by sulforhodamine B assay relative to control; details: read-out: GI; method in brief: as §1
[5] = test system: U-251; assay: Growth inhibition of human U-251 cells at 10 uM incubated for 48 hrs by sulforhodamine B assay relative to control; details: read-out: GI
Method in brief: (§2)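 NCI one-dose screen across a 59-line panel. Cells were grown in RPMI 1640 with 5% FBS and 2 mM L-glutamine, plated and pre-incubated 24 h, then exposed to drug for 48 h at 37 °C, 5% CO2. Adherent cells were fixed with cold TCA (10% final), stained with 0.4% SRB in 1% acetic acid and read at 515 nm. Result is percent growth relative to no-drug control and time-zero cell count.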

[6] = test system: M14; assay: Growth inhibition of human M14 cells at 10 uM incubated for 48 hrs by sulforhodamine B assay relative to control; details: read-out: GI
Method in brief: (§3)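 NCI-60 single-dose screen. Cells were grown in RPMI 1640 with 5% FBS and 2 mM L-glutamine and plated 24 h before drug addition. Compound was added at one concentration in DMSO-derived medium and incubated for 48 h at 37 °C in 5% CO2. Read-out was SRB protein stain at 515 nm. Result is percent growth versus the no-drug control and the time-zero cell count; values below 0 indicate lethality.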

[7] = test system: MDA-MB-435; assay: Growth inhibition of human MDA-MB-435 cells at 10 uM incubated for 48 hrs by sulforhodamine B assay relative to control; details: read-out: GI; method in brief: as §3
[8] = test system: OVCAR-5; assay: Growth inhibition of human OVCAR-5 cells at 10 uM incubated for 48 hrs by sulforhodamine B assay relative to control; details: read-out: GI; method in brief: as §1
[9] = test system: SK-OV-3; assay: Growth inhibition of human SK-OV-3 cells at 10 uM incubated for 48 hrs by sulforhodamine B assay relative to control; details: read-out: GI; method in brief: as §1
[10] = test system: UO-31; assay: Growth inhibition of human UO-31 cells at 10 uM incubated for 48 hrs by sulforhodamine B assay relative to control; details: read-out: GI; method in brief: as §2
[11] = test system: MCF7; assay: Growth inhibition of human MCF7 cells at 10 uM incubated for 48 hrs by sulforhodamine B assay relative to control; details: read-out: GI; method in brief: as §3
[12] = test system: MDA-MB-231; assay: Growth inhibition of human MDA-MB-231 cells at 10 uM incubated for 48 hrs by sulforhodamine B assay relative to control; details: read-out: GI; method in brief: as §3
[13] = test system: MOLT-4; assay: Growth inhibition of human MOLT-4 cells incubated for 48 hrs by sulforhodamine B assay
Method in brief: (§4)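 NCI five-dose screen (0.01–100 µM; five concentrations plus control). Cells grown in RPMI 1640/5% FBS/2 mM L-glutamine and preincubated 24 h, with time-zero plates TCA-fixed. Drug exposure 48 h at 37 °C, followed by SRB protein staining and reading at 515 nm. GI50 is the concentration at [(Ti-Tz)/(C-Tz)]×100 = 50.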

[14] = test system: A549; assay: Growth inhibition of human A549 cells incubated for 48 hrs by sulforhodamine B assay
Method in brief: (§5)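 NCI five-dose screen covering 0.01–100 µM, prepared as 10-fold or ½-log dilutions from DMSO stock. Cells in RPMI 1640 with 5% FBS were exposed for 48 h at 37 °C after 24 h preincubation. Adherent cells were fixed with TCA (final 10%) and suspension cells were settled before fixing. Stain was SRB, read at 515 nm. GI50 = 50% reduction in net protein increase versus control, with Tz taken at drug addition.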

[15] = test system: NCI-H226; assay: Growth inhibition of human NCI-H226 cells incubated for 48 hrs by sulforhodamine B assay; method in brief: as §4
[16] = test system: NCI-H23; assay: Growth inhibition of human NCI-H23 cells incubated for 48 hrs by sulforhodamine B assay; method in brief: as §4
[17] = test system: COLO 205; assay: Growth inhibition of human COLO 205 cells incubated for 48 hrs by sulforhodamine B assay; method in brief: as §5
[18] = test system: HCT-29; assay: Growth inhibition of human […] cells incubated for 48 hrs by sulforhodamine B assay; method in brief: as §5
[19] = test system: KM12; assay: Growth inhibition of human KM12 cells incubated for 48 hrs by sulforhodamine B assay; method in brief: as §5
[20] = test system: SF-268; assay: Growth inhibition of human SF-268 cells incubated for 48 hrs by sulforhodamine B assay; method in brief: as §4
[21] = test system: Malme-3M; assay: Growth inhibition of human Malme-3M cells incubated for 48 hrs by sulforhodamine B assay; method in brief: as §4
[22] = test system: SK-MEL-2; assay: Growth inhibition of human SK-MEL-2 cells incubated for 48 hrs by sulforhodamine B assay; method in brief: as §4
[23] = test system: UACC-257; assay: Growth inhibition of human UACC-257 cells incubated for 48 hrs by sulforhodamine B assay
Method in brief: (§6)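 NCI five-dose assay, with drug stocks in DMSO diluted in medium to five concentrations (10-fold or ½-log series). Cells in RPMI 1640/5% FBS were pre-incubated 24 h, and time-zero plates were TCA-fixed at drug addition. After 48 h at 37 °C, cells were TCA-fixed, SRB-stained and read at 515 nm. GI50 is from [(Ti-Tz)/(C-Tz)]×100 = 50, TGI from Ti = Tz, and LC50 from [(Ti-Tz)/Tz]×100 = -50.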

[24] = test system: OVCAR-3; assay: Growth inhibition of human OVCAR-3 cells incubated for 48 hrs by sulforhodamine B assay; method in brief: as §4
[25] = test system: OVCAR-4; assay: Growth inhibition of human OVCAR-4 cells incubated for 48 hrs by sulforhodamine B assay; method in brief: as §4
[26] = test system: OVCAR-5; assay: Growth inhibition of human OVCAR-5 cells incubated for 48 hrs by sulforhodamine B assay; method in brief: as §4
[27] = test system: OVCAR-8; assay: Growth inhibition of human OVCAR-8 cells incubated for 48 hrs by sulforhodamine B assay; method in brief: as §4
[28] = test system: NCI/ADR-RES; assay: Growth inhibition of human NCI/ADR-RES cells incubated for 48 hrs by sulforhodamine B assay; method in brief: as §4
[29] = test system: 786-0; assay: Growth inhibition of human 786-0 cells incubated for 48 hrs by sulforhodamine B assay; method in brief: as §5
[30] = test system: RXF 393; assay: Growth inhibition of human RXF 393 cells incubated for 48 hrs by sulforhodamine B assay; method in brief: as §4
[31] = test system: UO-31; assay: Growth inhibition of human UO-31 cells incubated for 48 hrs by sulforhodamine B assay; method in brief: as §6
[32] = test system: MDA-MB-231; assay: Growth inhibition of human MDA-MB-231 cells incubated for 48 hrs by sulforhodamine B assay; method in brief: as §5

Compound	inhibition of growth at 10 µM [1]	inhibition of growth at 10 µM [2]	inhibition of growth at 10 µM [3]	inhibition of growth at 10 µM [4]	inhibition of growth at 10 µM [5]	inhibition of growth at 10 µM [6]	inhibition of growth at 10 µM [7]	inhibition of growth at 10 µM [8]	inhibition of growth at 10 µM [9]	inhibition of growth at 10 µM [10]	inhibition of growth at 10 µM [11]	inhibition of growth at 10 µM [12]	GI50 [13]	GI50 [14]	GI50 [15]	GI50 [16]	GI50 [17]	GI50 [18]	GI50 [19]	GI50 [20]	other results
COc1cc2nc(-c3ccc(Cl)cc3)cc(OCCCN3CCC(O)CC3)c2cc1OC	62%	62%	62%	62%	62%	62%	62%	62%	62%	62%	62%	62%	1800 nM	2200 nM	1390 nM	2830 nM	532 nM	700 nM	3130 nM	3360 nM	GI50 [21]: 1890 nM; GI50 [22]: 2070 nM; GI50 [23]: 2060 nM; GI50 [24]: 3240 nM; GI50 [25]: 4340 nM; GI50 [26]: 1160 nM; GI50 [27]: 2000 nM; GI50 [28]: 925 nM; GI50 [29]: 3310 nM; GI50 [30]: 1220 nM; GI50 [31]: 1720 nM; GI50 [32]: 665 nM
COc1cc2nc(-c3ccc(Cl)cc3)cc(OCCCN3CCCCC3)c2cc1OC	62%	62%	62%	62%	62%	62%	62%	62%	62%	62%	62%	62%	2040 nM	1900 nM	1120 nM	2950 nM	582 nM	492 nM	3070 nM	3200 nM	GI50 [21]: 1740 nM; GI50 [22]: 2750 nM; GI50 [23]: 1920 nM; GI50 [24]: 3230 nM; GI50 [25]: 3850 nM; GI50 [26]: 1160 nM; GI50 [27]: 1770 nM; GI50 [28]: 898 nM; GI50 [29]: 2620 nM; GI50 [30]: 1080 nM; GI50 [31]: 1870 nM; GI50 [32]: 666 nM

— ChEMBL document CHEMBL4732237, “Discovery of 4-alkoxy-2-aryl-6,7-dimethoxyquinolines as a new class of topoisomerase I inhibitors endowed with potent in vitro anticancer activity” (2021)
